# Assay results: ChEMBL document CHEMBL4425131, “Convergent Synthesis of Novel Muramyl Dipeptide Analogues: Inhibition of Porphyromonas gingivalis-Induced Pro-inflammatory Effects by High Doses of Muramyl Dipeptide” (J Med Chem, 2016)
# The source made the active and inactive calls. The calls are words filed in the database; no cut-off is given here.
# Key:
# RAW264.7 [1] = experiment: Downregulation of Porphyromonas gingivalis-induced NFkappaB mRNA expression in wild type mouse RAW264.7 cells at 100 ug/ml after 3 hrs by RT-PCR analysis; type: functional, cell-based
# Summary of the method: (§1)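 Macrophages in RPMI 1640 with 10% FBS, 37 °C, 5% CO2, left untreated, given P. gingivalis alone or test agent alone as controls, or co-treated with P. gingivalis plus 10, 100 or 200 µg/ml for 3 h. Total RNA analysed by real-time RT-PCR (SYBR Green) for NFkB, RIP2 or NOD2, normalized to GAPDH; mean ± S.E.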
# RAW264.7 [2] = experiment: Downregulation of Porphyromonas gingivalis-induced TNF-alpha protein expression in wild type mouse RAW264.7 cells at 10 to 200 ug/ml after 3 hrs by ELISA; type: functional, cell-based
# Summary of the method: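 Macrophages left untreated, given P. gingivalis alone or test agent alone as controls, or co-treated with P. gingivalis plus 10, 100 or 200 µg/ml for 3 h. TNF-α in culture supernatant measured by ELISA kit; mean ± S.E.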
# RAW264.7 [3] = experiment: Upregulation of AP1 protein expression in wild type mouse RAW264.7 cells after 3 hrs by Western blot analysis; type: functional, cell-based
# Summary of the method: (§2)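 Macrophages left untreated, given a scrambled (SC) peptide as negative control, or treated with low (10 µg/ml) or high (100 µg/ml) MDP for 3 h. Whole-cell and nuclear protein fractions prepared with Hepes pH 7.9 buffers and probed by Western blot for A20, AP1, MyD88 or NFκB. Triplicate assays.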
# RAW264.7 [4] = experiment: Downregulation of Porphyromonas gingivalis-induced NOD2 mRNA expression in wild type mouse RAW264.7 cells at 100 ug/ml after 3 hrs by RT-PCR analysis; type: functional, cell-based; summary of the method: as §1
# Mus musculus [5] = experiment: Antiinflammatory activity in wild type C57BL/6 mouse assessed as reduction of Porphyromonas gingivalis-induced septic shock at 2 to 8 mg/kg, ip; type: functional, organism-based
# RAW264.7 [6] = experiment: Downregulation of Porphyromonas gingivalis-induced RIP2 mRNA expression in wild type mouse RAW264.7 cells at 100 ug/ml after 3 hrs by RT-PCR analysis; type: functional, cell-based; summary of the method: as §1
# RAW264.7 [7] = experiment: Upregulation of A20 protein expression in wild type mouse RAW264.7 cells after 3 hrs by Western blot analysis; type: functional, cell-based; summary of the method: as §2
# Mus musculus [8] = experiment: Antiinflammatory activity in wild type C57BL/6 mouse assessed as reduction of Porphyromonas gingivalis-induced septic shock at 8 mg/kg, ip; type: functional, organism-based
# RAW264.7 [9] = experiment: Effect on Porphyromonas gingivalis-induced RIP2 mRNA level in wild type mouse RAW264.7 cells at 100 ug/ml after 3 hrs by RT-PCR analysis relative to control; type: functional
# Summary of the method: (§3)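 Macrophages left untreated (negative control), given P. gingivalis alone (positive control), or co-treated with P. gingivalis plus low (10 µg/ml) or high (100 µg/ml) MDP for 3 h. Total mRNA analysed by real-time RT-PCR for NOD2, RIP2 or A20, normalized to GAPDH. NOD2/RIP2 expressed relative to P. gingivalis alone (100%); A20 relative to the low-dose treatment (100%). Triplicates, mean ± SEM.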
# RAW264.7 [10] = experiment: Effect on Porphyromonas gingivalis-induced RIP2 mRNA level in wild type mouse RAW264.7 cells at 10 ug/ml after 3 hrs by RT-PCR analysis relative to control; type: functional; summary of the method: as §3
# RAW264.7 [11] = experiment: Upregulation of Porphyromonas gingivalis-induced p53 protein level in wild type mouse RAW264.7 cells at 10 to 1000 ug/ml after 3 hrs by Western blot analysis; type: functional, cell-based
# Summary of the method: (§4)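 Macrophages treated with MDP at 0, 10, 100 or 1,000 µg/ml, alone or together with P. gingivalis, for 3 h. Total protein probed by Western blot for p21 or p53, with actin as loading control. Triplicate assays.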
# RAW264.7 [12] = experiment: Upregulation of A20 promoter DNA level in wild type mouse RAW264.7 cells at 100 ug/ml after 3 hrs by ChIP assay; type: functional, cell-based
# Summary of the method: (§5)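 RAW264.7 cells treated with low (10 µg/ml) or high (100 µg/ml) MDP for 3 h, or transfected overnight with 1 µg AP1 cDNA as comparator. 10 µg nuclear extract from cross-linked cells immunoprecipitated with 1 µg anti-AP1 antibody or normal mouse IgG at 4 °C for 4 h; A20 promoter and GAPDH fragments amplified by PCR from input and IPs. Triplicates.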
# Peritoneal macrophage [13] = experiment: Effect on Porphyromonas gingivalis-induced TNFalpha expression in wild type mouse primary peritoneal macrophages at 1 mg/ml after 3 hrs by ELISA relative to control; type: functional
# Summary of the method: (§6)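 Primary peritoneal macrophages from C57BL/6 mice cultured in RPMI 1640 with 10% FBS. Cells left untreated, given 10, 100 or 1,000 µg/ml MDP alone, given P. gingivalis alone, or co-treated with P. gingivalis plus 10, 100 or 1,000 µg/ml MDP for 3 h. TNF-α in conditioned medium measured by ELISA; mean ± S.E.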
# RAW264.7 [14] = experiment: Effect on A20 protein level in wild type mouse RAW264.7 cells at 100 ug/ml after 3 hrs by Western blot analysis relative to SC peptide; type: functional; summary of the method: as §2
# RAW264.7 [15] = experiment: Upregulation of A20 mRNA level in wild type mouse RAW264.7 cells at 100 ug/ml after 3 hrs by RT-PCR analysis relative to control; type: functional; summary of the method: as §3
# RAW264.7 [16] = experiment: Effect on NFkappaB protein level in wild type mouse RAW264.7 cells at 100 ug/ml after 3 hrs by Western blot analysis relative to SC peptide; type: functional; summary of the method: as §2
# RAW264.7 [17] = experiment: Effect on AP1 protein level in wild type mouse RAW264.7 cells at 100 ug/ml after 3 hrs by Western blot analysis relative to SC peptide; type: functional; summary of the method: as §2
# RAW264.7 [18] = experiment: Effect on A20 protein level in wild type mouse RAW264.7 cells at 10 ug/ml after 3 hrs by Western blot analysis relative to SC peptide; type: functional; summary of the method: as §2
# RAW264.7 [19] = experiment: Effect on A20 mRNA level in wild type mouse RAW264.7 cells at 10 ug/ml after 3 hrs by RT-PCR analysis relative to control; type: functional; summary of the method: as §3
# [20] = Toxicity in Porphyromonas gingivalis-induced wild type C57BL/6 mouse septic shock model assessed as mortality at 2 mg/kg, ip; type: organism-based; conditions: in vivo
# Summary of the method: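 Mice were 8–10-week-old WT C57BL/6, kept specific pathogen-free. They received a single i.p. co-injection of P. gingivalis (1 × 10^8/kg) plus MDP at 2 mg/kg (50 µg/mouse). Controls were DMSO alone or P. gingivalis alone. Animals were watched continuously for endotoxic response for 2 h after injection; n = 3 per group.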
# [21] = Cytotoxicity against wild type mouse RAW264.7 cells assessed as survival rate at 10 ug/ml measured for 24 hrs by trypan blue assay relative to control; type: cell-based; conditions: wild type RAW264.7 cells, read-out: Survival
# Summary of the method: (§7)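 WT mouse macrophages in RPMI 1640 with 10% FBS (37 °C, 5% CO2) were exposed to MDP for 0, 2, 4, 8, 12, 16, 18 or 24 h, then harvested with trypsin. Viability was counted by Trypan blue exclusion and expressed relative to 0 µg/ml MDP at 24 h (set as 100%). Done in triplicate; mean ± S.E.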
# RAW264.7 [22] = experiment: Effect on NFkappaB protein level in wild type mouse RAW264.7 cells at 10 ug/ml after 3 hrs by Western blot analysis relative to SC peptide; type: functional; summary of the method: as §2
# RAW264.7 [23] = experiment: Effect on MyD88 protein level in wild type mouse RAW264.7 cells at 10 ug/ml after 3 hrs by Western blot analysis relative to SC peptide; type: functional; summary of the method: as §2
# RAW264.7 [24] = experiment: Effect on A20 mRNA level in wild type mouse RAW264.7 cells at 100 ug/ml after 3 hrs by RT-PCR analysis relative to control; type: functional; summary of the method: as §3
# [25] = Cytotoxicity against wild type mouse RAW264.7 cells assessed as survival rate at 1 mg/ml measured for 24 hrs by trypan blue assay relative to control; type: cell-based; conditions: wild type RAW264.7 cells, read-out: Survival; summary of the method: as §7
# Peritoneal macrophage [26] = experiment: Effect on Porphyromonas gingivalis-induced TNFalpha expression in wild type mouse primary peritoneal macrophages at 100 ug/ml after 3 hrs by ELISA relative to control; type: functional; summary of the method: as §6
# [27] = Cytotoxicity against wild type mouse RAW264.7 cells assessed as survival rate at 100 ug/ml measured for 24 hrs by trypan blue assay relative to control; type: cell-based; conditions: wild type RAW264.7 cells, read-out: Survival; summary of the method: as §7
# RAW264.7 [28] = experiment: Effect on Porphyromonas gingivalis-induced NOD2 mRNA level in wild type mouse RAW264.7 cells at 10 ug/ml after 3 hrs by RT-PCR analysis relative to control; type: functional; summary of the method: as §3
# RAW264.7 [29] = experiment: Effect on AP1 protein level in wild type mouse RAW264.7 cells at 10 ug/ml after 3 hrs by Western blot analysis relative to SC peptide; type: functional; summary of the method: as §2
# Peritoneal macrophage [30] = experiment: Effect on Porphyromonas gingivalis-induced TNFalpha expression in wild type mouse primary peritoneal macrophages at 10 ug/ml after 3 hrs by ELISA relative to control; type: functional; summary of the method: as §6
# RAW264.7 [31] = experiment: Upregulation of Porphyromonas gingivalis-induced p21 protein level in wild type mouse RAW264.7 cells at 10 to 1000 ug/ml after 3 hrs by Western blot analysis; type: functional, cell-based; summary of the method: as §4
# RAW264.7 [32] = experiment: Effect on MyD88 protein level in wild type mouse RAW264.7 cells at 100 ug/ml after 3 hrs by Western blot analysis relative to SC peptide; type: functional; summary of the method: as §2
# RAW264.7 [33] = experiment: Upregulation of A20 promoter DNA level in wild type mouse RAW264.7 cells at 10 ug/ml after 3 hrs by ChIP assay; type: functional, cell-based; summary of the method: as §5
# RAW264.7 [34] = experiment: Effect on Porphyromonas gingivalis-induced NOD2 mRNA level in wild type mouse RAW264.7 cells at 100 ug/ml after 3 hrs by RT-PCR analysis relative to control; type: functional; summary of the method: as §3
smiles,measurement,setting,value
CC(=O)N[C@H]1[C@@H](OCc2ccccc2)O[C@@H]2COC(C)(C)O[C@H]2[C@@H]1O[C@H](C)C(=O)N[C@@H](C)C(=O)N[C@H](CCC(=O)OCc1ccccc1)C(N)=O,Activity,RAW264.7 [1],Active
same,Activity,RAW264.7 [2],Active
same,Activity,RAW264.7 [3],Active
same,Activity,RAW264.7 [4],Active
same,Activity,Mus musculus [5],Active
same,Activity,RAW264.7 [6],Active
same,Activity,RAW264.7 [7],Active
CC(=O)N[C@H]1C(O)O[C@H](CO)[C@@H](O)[C@@H]1O[C@H](C)C(=O)N[C@@H](C)C(=O)N[C@H](CCC(=O)O)C(N)=O (some centres not stated) [MURAMYL DIPEPTIDE],Activity,Mus musculus [8],Active
same,Activity,RAW264.7 [9],104%
same,Activity,RAW264.7 [10],103%
same,Activity,RAW264.7 [11],inactive
same,Activity,RAW264.7 [12],Active
same,Activity,Peritoneal macrophage [13],62%
same,Activity,RAW264.7 [14],236%
same,fold change (FC),RAW264.7 [15],5.6
same,Activity,RAW264.7 [16],142%
same,Activity,RAW264.7 [2],Active
same,Activity,RAW264.7 [17],282%
same,Activity,RAW264.7 [18],106%
same,Activity,RAW264.7 [19],117%
same,Activity,[20],Toxic
same,"viability at 24 h, 10 ug/ml",[21],92%
same,Activity,RAW264.7 [22],388%
same,Activity,RAW264.7 [23],274%
same,Activity,RAW264.7 [24],565%
same,Activity,RAW264.7 [3],Active
same,"viability at 24 h, 1 mg/ml",[25],88%
same,Activity,Peritoneal macrophage [26],84%
same,"viability at 24 h, 100 ug/ml",[27],89%
same,Activity,RAW264.7 [28],136%
same,Activity,RAW264.7 [29],135%
same,Activity,Peritoneal macrophage [30],129%
same,Activity,RAW264.7 [31],inactive
same,Activity,RAW264.7 [32],144%
same,Activity,RAW264.7 [7],Active
same,Activity,RAW264.7 [33],inactive
same,Activity,RAW264.7 [34],95%
